Measured values published in ChEMBL document CHEMBL4706742, “Induction of Apoptosis in Cancer Cells by Glutathione Transferase Inhibitor Mediated Hydrophobic Tagging Molecules” (2021).
Active and inactive are the calls of the source. The rule behind the calls is not given here.

What was measured:
[1] = biological target: Glutathione S-transferase P (Homo sapiens) (UniProt P09211); assay: Inhibition of recombinant human N-terminal His-tagged GSTP1 (1 to 210 residues) expressed in Escherichia coli at 100 uM using reduced GSH as substrate measured after 0.5 hrs by CDNB assay
In short: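 GSTP catalytic activity followed via GSH–CDNB conjugation, read as absorbance at 340 nm specific to the conjugate. Compounds tested up to 100 μM.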

[2] = biological target: Glutathione S-transferase P (Homo sapiens) (UniProt P09211); assay: Induction of GSTP1 degradation in human HeLa cells at 40 to 80 uM measured after 3 hrs by Western blot analysis; format: cell-based; details: dose 40-80 µM
In short: (§1)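 GSTP protein in whole-cell lysates, detected by Western blot with specific antibodies after 3 h compound exposure. HeLa (high GSTP expression) treated at 40 or 80 μM or over a dose range; A549 and HT1080 cells (high or medium GSTP) also tested. Blots representative of three independent experiments.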

[3] = biological target: Glutathione S-transferase P (Homo sapiens) (UniProt P09211); assay: Induction of GSTP1 degradation in human HeLa cells at 80 uM measured after 3 hrs by Western blot analysis; format: cell-based; in short: as §1
[4] = biological target: Glutathione S-transferase P (Homo sapiens) (UniProt P09211); assay: Induction of GSTP1 degradation in human HT-1080 cells at 40 to 80 uM measured after 3 hrs by Western blot analysis; format: cell-based; details: dose 40-80 µM; in short: as §1
[5] = biological target: Glutathione S-transferase P (Homo sapiens) (UniProt P09211); assay: Induction of GSTP1 degradation in human A549 cells at 40 to 80 uM measured after 3 hrs by Western blot analysis; format: cell-based; details: dose 40-80 µM; in short: as §1
[6] = biological target: Glutathione S-transferase P (Homo sapiens) (UniProt P09211); assay: Induction of GSTP1 degradation in human HeLa cells at 5 to 80 uM measured after 3 hrs by Western blot analysis; format: cell-based; details: dose 5-80 µM; in short: as §1
HeLa [7] = assay: Induction of apoptosis in human HeLa cells assessed as early apoptotic cells at 80 uM measured after 3 hrs by Annexin V-FITC/propidium iodide staining based flow cytometry (reference value: 4.37%); format: functional
HeLa [8] = assay: Induction of reactive oxygen species generation in human HeLa cells at 80 uM measured after 3 hrs by DCFH-DA staining based fluorescence laser confocal microscopic analysis; format: functional, cell-based
In short: (§2)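 HeLa cells loaded with DCFH-DA fluorescent ROS probe after treatment at the indicated concentrations. Fluorescence read at Ex/Em 488/525 by laser confocal microscopy. Rosup 50 μg/mL served as positive control.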

HeLa [9] = assay: Induction of apoptosis in human HeLa cells assessed as viable cells at 80 uM measured after 3 hrs by Annexin V-FITC/propidium iodide staining based flow cytometry (reference value: 91.43%); format: functional; details: read-out: Activity
HeLa [10] = assay: Induction of apoptosis in human HeLa cells assessed as necrotic cells at 80 uM measured after 3 hrs by Annexin V-FITC/propidium iodide staining based flow cytometry (reference value: 0.61%); format: functional
HeLa [11] = assay: Induction of apoptosis in human HeLa cells assessed as late apoptotic cells at 80 uM measured after 3 hrs by Annexin V-FITC/propidium iodide staining based flow cytometry (reference value: 3.59%); format: functional
[12] = biological target: Glutathione S-transferase P (Homo sapiens) (UniProt P09211); assay: Induction of GSTP1 degradation in human HeLa cells at 80 uM measured after 3 hrs in presence of 20S proteasome inhibitor bortezomib by Western blot analysis; format: cell-based
In short: (§3)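 HeLa cells cotreated with test compound plus bortezomib (20S proteasome inhibitor), PYR-41 (E1 ubiquitin-activating enzyme inhibitor) or bafilomycin A1 (V-ATPase inhibitor, blocks autophagosome–lysosome fusion). GSTP in total cell lysates then detected by Western blot with specific antibodies. Representative of three independent experiments.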

[13] = biological target: Glutathione S-transferase P (Homo sapiens) (UniProt P09211); assay: Induction of GSTP1 degradation in human HT-1080 cells at 5 to 80 uM measured after 3 hrs by Western blot analysis; format: cell-based; details: dose 5-80 µM; in short: as §1
[14] = biological target: Glutathione S-transferase P (Homo sapiens) (UniProt P09211); assay: Induction of GSTP1 degradation in human HeLa cells at 80 uM measured after 3 hrs in presence of ubiquitin activating enzyme E1 inhibitor PYR-41 by Western blot analysis; format: cell-based; in short: as §3
HeLa [15] = assay: Induction of apoptosis in human HeLa cells assessed as viable cells at 10 uM measured after 3 hrs by Annexin V-FITC/propidium iodide staining based flow cytometry (reference value: 91.43%); format: functional; details: read-out: Activity
HeLa [16] = assay: Induction of apoptosis in human HeLa cells assessed as viable cells at 20 uM measured after 3 hrs by Annexin V-FITC/propidium iodide staining based flow cytometry (reference value: 91.43%); format: functional; details: read-out: Activity
HeLa [17] = assay: Induction of reactive oxygen species generation in human HeLa cells measured after 3 hrs by DCFH-DA staining based fluorescence laser confocal microscopic analysis; format: functional, cell-based; details: dose 5-80 µM; in short: as §2
HeLa [18] = assay: Induction of apoptosis in human HeLa cells assessed as late apoptotic cells at 10 uM measured after 3 hrs by Annexin V-FITC/propidium iodide staining based flow cytometry (reference value: 3.59%); format: functional
[19] = biological target: Glutathione S-transferase P (Homo sapiens) (UniProt P09211); assay: Induction of GSTP1 degradation in human HeLa cells measured after 3 hrs in presence of protein synthesis inhibitor cycloheximide by Western blot analysis; format: cell-based
In short: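 HeLa cells pretreated with cycloheximide, then exposed to compound over a dose range for 3 h. GSTP in total lysates read by Western blot with specific antibodies. Blots representative of three independent experiments.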

HeLa [20] = assay: Induction of apoptosis in human HeLa cells assessed as early apoptotic cells at 40 uM measured after 3 hrs by Annexin V-FITC/propidium iodide staining based flow cytometry (reference value: 4.37%); format: functional
HeLa [21] = assay: Induction of apoptosis in human HeLa cells assessed as necrotic cells at 20 uM measured after 3 hrs by Annexin V-FITC/propidium iodide staining based flow cytometry (reference value: 0.61%); format: functional
[22] = biological target: Glutathione S-transferase P (Homo sapiens) (UniProt P09211); assay: Induction of GSTP1 degradation in human HeLa cells assessed as increase in c-Jun phosphorylation at 5 to 80 uM measured after 3 hrs by Western blot analysis; format: cell-based; details: dose 5-80 µM
In short: (§4)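 HeLa cells exposed to compound for 3 h. Total cell lysates probed by Western blot with specific antibodies for phospho-JNK, phospho-c-Jun and total JNK. Total JNK bands quantified by densitometry. Representative of three independent experiments.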

[23] = biological target: Glutathione S-transferase P (Homo sapiens) (UniProt P09211); assay: Induction of GSTP1 degradation in human HeLa cells measured after 3 hrs by Western blot analysis; format: cell-based; in short: as §1
HeLa [24] = assay: Induction of apoptosis in human HeLa cells assessed as late apoptotic cells at 20 uM measured after 3 hrs by Annexin V-FITC/propidium iodide staining based flow cytometry (reference value: 3.59%); format: functional
HeLa [25] = assay: Induction of apoptosis in human HeLa cells assessed as necrotic cells at 10 uM measured after 3 hrs by Annexin V-FITC/propidium iodide staining based flow cytometry (reference value: 0.61%); format: functional
[26] = biological target: Glutathione S-transferase P (Homo sapiens) (UniProt P09211); assay: Induction of GSTP1 degradation in human HeLa cells at 40 uM measured after 3 hrs by Western blot analysis relative to control; format: cell-based; in short: as §1
[27] = biological target: Glutathione S-transferase P (Homo sapiens) (UniProt P09211); assay: Induction of GSTP1 degradation in human HeLa cells assessed as reduction in total JNK expression at 20 to 80 uM measured after 3 hrs by Western blot analysis; format: cell-based; details: dose 20-80 µM; in short: as §4
HeLa [28] = assay: Induction of apoptosis in human HeLa cells assessed as necrotic cells at 40 uM measured after 3 hrs by Annexin V-FITC/propidium iodide staining based flow cytometry (reference value: 0.61%); format: functional
[29] = biological target: Glutathione S-transferase P (Homo sapiens) (UniProt P09211); assay: Induction of GSTP1 degradation in human A549 cells at 5 to 80 uM measured after 3 hrs by Western blot analysis; format: cell-based; details: dose 5-80 µM; in short: as §1
[30] = biological target: Glutathione S-transferase P (Homo sapiens) (UniProt P09211); assay: Induction of GSTP1 degradation in human HeLa cells at 80 uM measured after 3 hrs in presence of vacuolar type H (+)-ATPase inhibitor bafilomycin A1 by Western blot analysis; format: cell-based; in short: as §3
HeLa [31] = assay: Induction of apoptosis in human HeLa cells assessed as early apoptotic cells at 10 uM measured after 3 hrs by Annexin V-FITC/propidium iodide staining based flow cytometry (reference value: 4.37%); format: functional
HeLa [32] = assay: Induction of apoptosis in human HeLa cells assessed as viable cells at 40 uM measured after 3 hrs by Annexin V-FITC/propidium iodide staining based flow cytometry (reference value: 91.43%); format: functional; details: read-out: Activity
HeLa [33] = assay: Induction of apoptosis in human HeLa cells assessed as early apoptotic cells at 20 uM measured after 3 hrs by Annexin V-FITC/propidium iodide staining based flow cytometry (reference value: 4.37%); format: functional
HeLa [34] = assay: Induction of apoptosis in human HeLa cells assessed as late apoptotic cells at 40 uM measured after 3 hrs by Annexin V-FITC/propidium iodide staining based flow cytometry (reference value: 3.59%); format: functional
[35] = biological target: Glutathione S-transferase P (Homo sapiens) (UniProt P09211); assay: Induction of GSTP1 degradation in human HeLa cells assessed as increase in JNK phosphorylation at 5 to 80 uM measured after 3 hrs by Western blot analysis; format: cell-based; details: dose 5-80 µM; in short: as §4
HeLa [36] = assay: Induction of apoptosis in human HeLa cells measured after 3 hrs by Annexin V-FITC/propidium iodide staining based flow cytometry; format: functional, cell-based

Glutathione S-transferase P (Homo sapiens), sequence (P09211 2-210 limits assumed): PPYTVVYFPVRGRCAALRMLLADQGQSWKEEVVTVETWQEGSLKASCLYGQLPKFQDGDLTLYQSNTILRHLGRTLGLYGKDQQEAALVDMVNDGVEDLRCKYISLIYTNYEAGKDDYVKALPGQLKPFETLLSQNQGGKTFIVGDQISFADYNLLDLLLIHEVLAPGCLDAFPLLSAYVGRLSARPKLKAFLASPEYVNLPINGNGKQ

C=C(CC)C(=O)c1ccc(OCC(=O)NC23CC4CC(CC(C4)C2)C3)c(Cl)c1Cl
inhibition [1]: Active | Activity [2]: Active

C=C(CC)C(=O)c1ccc(OCC(=O)NCCCCCCNC(=O)OC(C)(C)C)c(Cl)c1Cl
Activity [3]: Active

C=C(CC)C(=O)c1ccc(OCC(=O)OCCOCCOCCOC23CC4CC(CC(C4)C2)C3)c(Cl)c1Cl
inhibition [1]: Active | Activity [2]: inactive

C=C(CC)C(=O)c1ccc(OCC(=O)OCCOCCOCCOCCOC23CC4CC(CC(C4)C2)C3)c(Cl)c1Cl
inhibition [1]: Active | Activity [2]: inactive

C=C(CC)C(=O)c1ccc(OCC(=O)NCCCCCCNC(=O)CC23CC4CC(CC(C4)C2)C3)c(Cl)c1Cl
inhibition [1]: Active | Activity [2]: Active

C=C(CC)C(=O)c1ccc(OCC(=O)NCCNC(=O)OC(C)(C)C)c(Cl)c1Cl
Activity [4]: inactive | Activity [5]: inactive | Activity [6]: inactive

C=C(CC)C(=O)c1ccc(OCC(=O)O)c(Cl)c1Cl [ETHACRYNIC ACID]
Activity (HeLa [7]): 3.67% | Activity (HeLa [8]): inactive | viability at 80 µM (HeLa [9]): 84.3% | Activity (HeLa [10]): 1.72% | Activity (HeLa [11]): 10.3%

C=C(CC)C(=O)c1ccc(OCC(=O)NCCNC(=O)CC23CC4CC(CC(C4)C2)C3)c(Cl)c1Cl
inhibition [1]: Active | Activity [2]: Active

C=C(CC)C(=O)c1ccc(OCC(=O)OCCOCCOC23CC4CC(CC(C4)C2)C3)c(Cl)c1Cl
inhibition [1]: Active | Activity [2]: inactive

C=C(CC)C(=O)c1ccc(OCC(=O)NCCCCNC(=O)CC23CC4CC(CC(C4)C2)C3)c(Cl)c1Cl
Activity (HeLa [7]): 18.03% | Activity [12]: inactive | Activity [13]: Active | Activity [14]: inactive | viability at 10 µM (HeLa [15]): 92.5% | viability at 20 µM (HeLa [16]): 57% | Activity (HeLa [17]): Dose-dependent effect | Activity (HeLa [18]): 3.7% | Activity [19]: Dose-dependent effect | Activity (HeLa [20]): 19.7% | Activity (HeLa [21]): 0.93% | Activity [22]: Active | Activity [23]: Dose-dependent effect | Activity (HeLa [24]): 26.61% | Activity (HeLa [25]): 0.49% | Activity [26]: 80% | Activity [27]: Active | Activity (HeLa [28]): 0.75% | viability at 80 µM (HeLa [9]): 20.5% | inhibition [1]: Active | Activity (HeLa [10]): 0.23% | Activity [29]: Active | Activity [30]: inactive | Activity (HeLa [31]): 3.28% | viability at 40 µM (HeLa [32]): 45% | Activity (HeLa [33]): 15.48% | Activity (HeLa [11]): 61.27% | Activity (HeLa [34]): 34.59% | Activity [2]: Active | Activity [35]: Active | Activity (HeLa [36]): Dose-dependent effect

C=C(CC)C(=O)c1ccc(OCC(=O)OCCOC23CC4CC(CC(C4)C2)C3)c(Cl)c1Cl
inhibition [1]: Active | Activity [2]: inactive
